Bioassay records: PubChem BioAssay, several laboratories
In the library only some 1.1% were active in any assay of this set; here they are far more common.
Arrestin-AP2 inh: inhibitors of beta-arrestin/AP2 binding, primary screen, biochemical, GPCR trafficking, flow cytometry. FITC-arrestin peptide / GST-AP2 beads; AP2 beta2 appendage carries R879A mutation. inhibition, % at 10 µM. actives 0.31% (n = 340,000). AID 504490, 2011;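 active = inhibition above a set limit, near 3 SD of compounds lacking own fluorescence, cut at about 54% in these data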;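 also: plate controls were DMSO wells for no effect and 5 µM unlabelled arrestin peptide for full effect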
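System: GST-AP2 R879A bound to glutathione beads, E. coli-expressed. Also added: 50 nM FITC-arrestin peptide. Schedule: compound with beads 12 min RT, then probe 1 h RT. Signal: bead flow cytometry, FITC channel. Read-out basis: percent response.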
JMJD2C inh: inhibitors of GASC-1 histone demethylase, primary screen, biochemical, fluorescence, DELFIA europium; Lysine-specific demethylase 4C (Homo sapiens), Q9H3R0; GST-JMJD2C(1-420) H3K9me3 demethylation; inhibition, % at 2.35 µM; actives 0.069% (n = 330,000); AID 2099, 2009;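 active = more than half of a compound's replicate wells show inhibition beyond 50%, single wells judged on their own value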;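 also: signal counts dimethyl H3K9 product captured on neutravidin plate; 0% = median of DMSO wells and 100% = 0.3 times that DMSO median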
Target sequence (Q9H3R0 1-420 limits assumed): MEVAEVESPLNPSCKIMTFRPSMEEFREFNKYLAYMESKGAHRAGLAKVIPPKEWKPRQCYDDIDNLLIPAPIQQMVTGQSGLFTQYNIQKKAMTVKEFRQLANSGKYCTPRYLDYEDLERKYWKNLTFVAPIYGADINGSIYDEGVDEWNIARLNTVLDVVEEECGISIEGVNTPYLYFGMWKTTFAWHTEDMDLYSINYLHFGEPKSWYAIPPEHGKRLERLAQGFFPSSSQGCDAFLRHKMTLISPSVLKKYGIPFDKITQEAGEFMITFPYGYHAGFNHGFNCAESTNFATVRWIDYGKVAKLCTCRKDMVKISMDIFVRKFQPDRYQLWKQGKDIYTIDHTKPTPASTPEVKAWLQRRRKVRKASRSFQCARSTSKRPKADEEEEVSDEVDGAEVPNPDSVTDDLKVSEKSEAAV
SENP1 inh: human SENP1 catalytic domain inhibitors, primary screen, biochemical, FRET, uHTS. recombinant SENP1 catalytic domain, CyPet-SUMO1-YPet FRET cleavage. inhibition, % at 10 µM. actives 0.21% (n = 360,000);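 active = inhibition at least 30% at 10 µM, raw YFP signal under a set limit, fluorescence ratio 0.5 to 1.5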;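 also: 0% = enzyme with DMSO and 100% = no enzyme wells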
Target sequence (Q9P0U3 419-644 limits assumed): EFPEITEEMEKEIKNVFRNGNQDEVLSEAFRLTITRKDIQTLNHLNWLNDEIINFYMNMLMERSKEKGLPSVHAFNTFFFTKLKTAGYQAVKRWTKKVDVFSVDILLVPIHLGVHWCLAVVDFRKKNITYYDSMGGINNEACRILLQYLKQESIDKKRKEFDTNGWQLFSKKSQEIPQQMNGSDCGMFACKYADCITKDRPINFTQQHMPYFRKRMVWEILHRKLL
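Controls: no-enzyme wells low, DMSO-plus-enzyme wells high control. Test system: human recombinant His6-tagged SENP1 catalytic domain enzyme. Reagent: SFCypet-SUMO1-SFYpet FRET protein substrate, 25 nM final. Doses: one dose per compound, 10 µM, 0.5% DMSO. Detection: FRET, CFP and YFP emission. Timing: 50 min reaction at room temperature.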
FAS-TE inh: FAS thioesterase domain inhibitors, primary screen, biochemical, fluorescence intensity, uHTS; inhibition, % at 15 µM; actives 0.67% (n = 360,000); Fatty acid synthase (Homo sapiens), P49327; recombinant FAS-TE, OMFH fluorogenic substrate, fluorescence endpoint;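 active = compounds whose normalised, plate-corrected inhibition of enzyme fluorescence in the single-dose primary screen is 50% or more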;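 also: 0% = DMSO with enzyme and 100% = substrate without enzyme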
FAS-TE conf: FAS thioesterase domain inhibitors, confirmation, biochemical, fluorescence intensity, single concentration. shares compounds with FAS-TE inh. recombinant FAS-TE, OMFH fluorogenic substrate. inhibition, % at 15 µM. actives 45% (n = 2,300). AID 624325, 2012;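 active = compounds inhibiting the enzyme by at least 50% at 15 µM in any one of the replicates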;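 also: 0% = enzyme with DMSO only and 100% = wells lacking enzyme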
* marks the source's active call; other numbers are inactive results.

`COc1ccc(NC(=O)N2CCCC(c3ccccc3)C2)cc1` (stereo not given) gave Arrestin-AP2 inh 3.0, JMJD2C inh -6.6, SENP1 inh 1.1 and FAS-TE inh -2.5.
COc1ccc(/C=C(/NC(=O)c2ccccc2)C(=O)N/N=C/c2cccs2)cc1OC was read as Arrestin-AP2 inh 34.2, JMJD2C inh 8.3, SENP1 inh -52.1 and FAS-TE inh -4.5.
`COc1ccc(C2CC(c3cccs3)=NN2C(=O)CSc2nc(=O)n3ccc(C)cc3n2)cc1` (stereo not given) gave Arrestin-AP2 inh -6.9, JMJD2C inh 4.1, SENP1 inh -38.2, FAS-TE inh 56.6* and FAS-TE conf 56.8*.
`O[C@H]1C[C@H](c2ccccc2)N(CC2CCCCC2)C[C@@H]1n1cc(C2CC2)nn1` gave SENP1 inh -0.6, FAS-TE inh 65.2* and FAS-TE conf 65.1*.
For O=C(COC(=O)c1ccncc1)c1ccc(Br)cc1 the results were Arrestin-AP2 inh -17.5, JMJD2C inh -16.2, SENP1 inh -1.1 and FAS-TE inh -4.9.
CCCCNC(=O)CCC(=O)Nc1ccc2nc(N3CCC(C)CC3)cc(C)c2c1 was read as Arrestin-AP2 inh 26.4, JMJD2C inh -2.7, SENP1 inh -27.3, FAS-TE inh 59.5* and FAS-TE conf 45.1.
For O=C(Cn1cnc2c(OCc3ccccc3)ncnc21)NCCN1CCOCC1 the results were Arrestin-AP2 inh -5.4, JMJD2C inh 31.9, SENP1 inh 1.8 and FAS-TE inh -8.6.
`COc1ccccc1C(=O)Nc1nc(-c2ccc(S(=O)(=O)N3CCOCC3)cc2)cs1` gave Arrestin-AP2 inh 18.1, JMJD2C inh -9.9, SENP1 inh 3.2, FAS-TE inh 52.4* and FAS-TE conf 23.3*.
CC[C@]12c3[nH]c4ccccc4c3CCN1C(=O)C(CC(=O)NCCCN(C)C)C[C@@H]2C(=O)N1CCN(C(=O)C2CC2)CC1 (stereo not given in full) was read as Arrestin-AP2 inh 14.3, JMJD2C inh 7.7, SENP1 inh 0.7 and FAS-TE inh -4.7.
Screening COc1c(Cl)cc(-c2noc(C)c2C(=O)NCc2ccccc2)cc1Cl returned Arrestin-AP2 inh -6.9, JMJD2C inh 3.3, SENP1 inh 4.3 and FAS-TE inh 24.8.
`O=C(CCCC(=O)N(c1ccc2c(c1)OCCO2)C(C(=O)NC1CCCCC1)c1ccc(F)cc1)Nc1ccccn1` (stereo not given) gave Arrestin-AP2 inh 8.9, JMJD2C inh 3.9, SENP1 inh 2.6 and FAS-TE inh 1.6.
`COc1ccccc1CNC(=O)COC(=O)c1cc([N+](=O)[O-])ccc1N1CCOCC1` gave Arrestin-AP2 inh 24.7, JMJD2C inh 0.2, SENP1 inh -0.5, FAS-TE inh 79.2* and FAS-TE conf 89.9*.
CCN(CC)S(=O)(=O)c1ccc(-n2cnc3cc(C)c(C)cc32)nc1 was read as Arrestin-AP2 inh -1.6, JMJD2C inh -3.7, SENP1 inh 1.7, FAS-TE inh 57.0* and FAS-TE conf 60.7*.
Screening Cc1ccc(S(=O)(=O)N2C[C@H]3[C@H]4C(=O)N(C5CCCCC5)C(=O)[C@H]4CC(=O)[C@H]3[C@@H]2c2ccccc2Cl)cc1 returned SENP1 inh -6.0, FAS-TE inh 62.0* and FAS-TE conf -1.0.
`O=C(Nc1cccc(S(=O)(=O)NC2=NCCCCC2)c1)c1cc(-c2ccc(Cl)cc2)nc2ccccc12` gave Arrestin-AP2 inh -8.8, JMJD2C inh -1.2, SENP1 inh 2.5, FAS-TE inh 57.3* and FAS-TE conf 26.5.
CCNC(=O)CSC1=N/C(=C\c2ccc(O)c(OCC)c2)C(=O)N1c1ccc(OC(F)F)cc1 was read as Arrestin-AP2 inh -21.9, JMJD2C inh -14.4, SENP1 inh -30.2 and FAS-TE inh 0.6.
For O=C(CCCNS(=O)(=O)c1ccc(F)cc1)Nc1ccc(F)cc1 the results were Arrestin-AP2 inh -3.1, JMJD2C inh -0.6, SENP1 inh 3.6 and FAS-TE inh -6.2.
CC1=C(C(=O)Nc2nc3ccccc3s2)C(c2ccco2)C(C#N)=C(SCC(=O)NC2CCCCC2)N1 (stereo not given) was read as Arrestin-AP2 inh 2.6, JMJD2C inh -0.2, SENP1 inh -30.2, FAS-TE inh 76.7* and FAS-TE conf -3.3.
`COc1ccc(-c2ccc(/C=C(\NC(=O)c3ccccc3)C(=O)N3CCOCC3)o2)cc1` gave Arrestin-AP2 inh 5.5, JMJD2C inh 2.4, SENP1 inh -9.1 and FAS-TE inh 6.6.
For CC(=O)Nc1ccc(NC(=O)c2ccccc2S(=O)(=O)c2ccccc2[N+](=O)[O-])cc1 the results were Arrestin-AP2 inh -3.5, JMJD2C inh 5.8, SENP1 inh -1.2 and FAS-TE inh -6.5.
`CN(C)S(=O)(=O)c1cccc(NS(=O)(=O)c2ccc(Cl)s2)c1` gave Arrestin-AP2 inh -0.8, JMJD2C inh -3.2, SENP1 inh 1.2 and FAS-TE inh -4.6.
For COc1cc(NC(=S)N2CCC(C(O)(c3ccccc3)c3ccccc3)CC2)cc(OC)c1 the results were Arrestin-AP2 inh 5.6, JMJD2C inh -3.8, SENP1 inh 1.3, FAS-TE inh 53.4* and FAS-TE conf 32.3.
`O=C(CN1C(=O)NC2(CCCCCC2)C1=O)Nc1ccc(Cl)c([N+](=O)[O-])c1` gave Arrestin-AP2 inh 3.2, JMJD2C inh 5.4, SENP1 inh 0.9, FAS-TE inh 57.9* and FAS-TE conf 69.7*.
Screening COc1ccc2c(c1)OC[C@H]1[C@H]2N2C(=O)c3ccccc3NC(=O)[C@@]2(C)[C@H]1c1ccccc1 returned Arrestin-AP2 inh -1.9, SENP1 inh 0.2, FAS-TE inh 69.8* and FAS-TE conf 31.1.
`CCOC1=C2CN(S(=O)(=O)c3ccc(C)cc3)[C@H](c3cccc4ccccc34)C[C@H]2[C@H]2C(=O)N(c3ccccc3)C(=O)[C@H]2C1` gave SENP1 inh 1.6, FAS-TE inh 77.2* and FAS-TE conf 24.0.
C[C@@H]1CN([C@H](C)CO)C(=O)c2cc(NC(=O)Nc3ccc(C(F)(F)F)cc3)ccc2O[C@H]1CN(C)S(=O)(=O)c1ccc(Cl)cc1 was read as Arrestin-AP2 inh -6.7, JMJD2C inh -2.1, SENP1 inh 1.0 and FAS-TE inh 36.1.
Screening CCOC1=C2[C@@H](CN(S(=O)(=O)c3ccc(C)cc3)[C@H]2c2ccc(Cl)cc2)[C@H]2C(=O)N(c3ccccc3)C(=O)[C@H]2C1 returned SENP1 inh 6.7, FAS-TE inh 62.0* and FAS-TE conf 39.8.
Screening CCOC(=O)c1c(NC(=O)c2ccc(N3C(=O)[C@@H]4[C@H](C3=O)[C@H]3C=C[C@@H]4C3)cc2)sc2c1CCCC2 returned Arrestin-AP2 inh 0.6, JMJD2C inh 11.8, SENP1 inh 1.5, FAS-TE inh 61.9* and FAS-TE conf 8.8.
`CC(=O)Nc1ccc(NC(=O)Nc2ccccc2)cc1` gave Arrestin-AP2 inh 4.4, JMJD2C inh 2.5, SENP1 inh 0.0 and FAS-TE inh -7.8.
